ChEMBL document CHEMBL1159325, “Pseudoirroratin A, a new cytotoxic ent-kaurene diterpene from Isodon pseudo-irrorata” (J Nat Prod, 2002)

What was measured:
Type in all cases: functional, cell-based
LNCaP = test: Cytotoxicity against human LNCAP cells by MTT assay
In short: (§1)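 Cytotoxicity was run on human cell lines (Lu1, SW626, LNCaP, KB, and the HOG.R5 reporter line derived from parental HOS cells) following a previously established protocol. Camptothecin served as the positive control, and results were expressed as IC50.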

SW626 = test: Cytotoxicity against human SW626 cells by MTT assay; in short: as §1
KB = test: Cytotoxicity against human KB cells by MTT assay; in short: as §1
[1] = Cytotoxicity against human HOG.R5 cells by MTT assay; in short: as §1
Lu1 = test: Cytotoxicity against human Lu1 cells by MTT assay; in short: as §1
HOS = test: Cytotoxicity against human HOS cells by MTT assay

CC[C@@]1(O)C(=O)OCc2c1cc1n(c2=O)Cc2cc3ccccc3nc2-1 [CAMPTOTHECIN]
IC50 (LNCaP): 0.0861 µM | IC50 (SW626): 0.0287 µM | IC50 (KB): 0.0287 µM | IC50 [1]: 0.0287 µM | IC50 (Lu1): 0.0287 µM

C=C1C(=O)[C@]23[C@H](O)C[C@@H]4C(C)(C)CCC[C@]45CO[C@](O)(C[C@@H]1[C@H]2O)[C@@H]53 [PSEUDOIRRORATIN A]
IC50 (LNCaP): 2.59 µM | IC50 (SW626): 0.57 µM | IC50 (KB): 2.59 µM | IC50 (HOS): 1.44 µM | IC50 (Lu1): 0.75 µM
